{"data": "Measured values collected from several papers", "target": "cGMP-dependent protein kinase 2 (PRKG2, Homo sapiens, UniProt Q13237)", "Sequence (Q13237 1-762, as in one of the studies)": "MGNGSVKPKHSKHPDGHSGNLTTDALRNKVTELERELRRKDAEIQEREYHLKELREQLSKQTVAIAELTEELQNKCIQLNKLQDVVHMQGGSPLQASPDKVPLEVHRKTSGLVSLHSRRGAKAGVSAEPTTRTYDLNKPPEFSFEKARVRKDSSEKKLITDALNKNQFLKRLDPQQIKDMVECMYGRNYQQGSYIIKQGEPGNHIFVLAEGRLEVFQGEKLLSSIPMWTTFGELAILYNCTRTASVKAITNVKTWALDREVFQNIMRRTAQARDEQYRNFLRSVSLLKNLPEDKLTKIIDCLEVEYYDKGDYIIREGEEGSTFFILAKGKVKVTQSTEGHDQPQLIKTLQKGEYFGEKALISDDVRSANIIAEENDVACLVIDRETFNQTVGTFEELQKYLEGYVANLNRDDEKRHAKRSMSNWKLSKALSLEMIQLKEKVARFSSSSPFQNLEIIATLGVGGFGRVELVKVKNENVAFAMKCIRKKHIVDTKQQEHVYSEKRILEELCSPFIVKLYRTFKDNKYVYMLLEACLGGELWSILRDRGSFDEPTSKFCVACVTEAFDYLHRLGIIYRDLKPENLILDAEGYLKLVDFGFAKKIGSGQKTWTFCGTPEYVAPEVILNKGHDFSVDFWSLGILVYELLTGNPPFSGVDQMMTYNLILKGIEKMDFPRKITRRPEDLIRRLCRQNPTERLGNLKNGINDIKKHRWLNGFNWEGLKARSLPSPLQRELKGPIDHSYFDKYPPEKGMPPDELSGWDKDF", "note": "Protocols differ between the studies behind these lines."}
{"SMILES": "C[C@H](c1ccc(F)cc1)N(Cc1cccc(C(=O)O)c1)C(=O)c1cnc2ccccc2c1", "assay": "cell-free assay, competition with immobilised ligand", "setting": "1 µM", "remaining binding [%]": 100}
{"SMILES": "CN(c1nccc(-c2cnn3ncccc23)n1)C1CC1", "assay": "binding", "setting": "1 µM", "remaining binding [%]": 100}
{"SMILES": "CNC(=O)[C@@H]1CC[C@@H](n2c(-c3ccc4cnccc4c3)nc3ccc(C(=O)NCc4cccc(C(N)=O)c4)cc32)C1", "assay": "binding, competition with immobilised ligand", "setting": "1 µM", "remaining binding [%]": 100}
{"SMILES": "O=C(c1ccc(Nc2ncc(Cl)c(-c3cc4ccccc4s3)n2)cc1)N1CCC(N2CCCC2)CC1", "assay": "binding, competition with immobilised ligand", "setting": "1 µM", "remaining binding [%]": 13}
{"SMILES": "CN(C)c1ncc(F)c(-c2cnn3ncccc23)n1", "assay": "binding", "setting": "1 µM", "remaining binding [%]": 100}
{"SMILES": "Cn1nc(C(=O)NCc2ccc(C(=O)O)cc2)cc1-c1ccc2[nH]ccc2c1", "assay": "cell-free assay, competition with immobilised ligand", "setting": "0.1 µM", "remaining binding [%]": 78}
{"SMILES": "CN(C)c1nccc(-c2cnn3ncccc23)n1", "assay": "binding", "setting": "1 µM", "remaining binding [%]": 100}
{"SMILES": "FC(F)(F)Oc1cccc(-c2cnc3ccc(-c4ccncc4)nn23)c1", "assay": "cell-free assay, competition with immobilised ligand", "setting": "5 µM", "remaining binding [%]": 88}
{"SMILES": "Cc1cnc(Nc2ccc(C(=O)N3CCC(N4CCCC4)CC3)cc2)nc1-c1cc2ccccc2s1", "assay": "binding, competition with immobilised ligand", "setting": "1 µM", "remaining binding [%]": 2.8}
{"SMILES": "CN(C)C(=O)Cn1cc(-c2nc(C3(c4ccc(-c5cnc(N)nc5)cc4)CC3)no2)cn1", "assay": "cell-free assay, competition with immobilised ligand", "setting": "1 µM", "remaining binding [%]": 100}
{"SMILES": "c1cnn2ncc(-c3ccnc(N4CCC45COC5)n3)c2c1", "assay": "binding", "setting": "1 µM", "remaining binding [%]": 82}
{"SMILES": "C=CC(=O)N1CCC(C(=O)NCC(=O)N2CCN(c3nc(-c4cnc(N)nc4C(F)F)nc(N4CCOCC4)n3)CC2)CC1", "assay": "binding, competition with immobilised ligand", "setting": "1 µM", "remaining binding [%]": 69}
{"SMILES": "CO[C@@H](C)c1c(Nc2ccc([C@H](N(C)C(=O)C3CCS(=O)(=O)CC3)C(F)(F)F)cc2)cnc2cc(Cl)nn12", "assay": "cell-free assay, competition with immobilised ligand", "setting": "1 µM", "remaining binding [%]": 100}
{"SMILES": "O=C(c1ccc(Nc2ncc(Cl)c(-c3ccc(Cl)s3)n2)cc1)N1CCC(N2CCCC2)CC1", "assay": "binding, competition with immobilised ligand", "setting": "1 µM", "remaining binding [%]": 42}
{"SMILES": "COc1cnc(Nc2cccc(S(N)(=O)=O)c2)nc1N1CCN(c2ccccc2)C(=O)C1", "assay": "binding, competition with immobilised ligand", "setting": "1 µM", "remaining binding [%]": 100}
{"SMILES": "Cc1cnn2ncc(-c3ccnc(N(C)C)n3)c2c1", "assay": "binding", "setting": "1 µM", "remaining binding [%]": 98}
{"SMILES": "CNCc1ccccc1-c1csc([C@H](C)Nc2nc(C)nc3cc(OC)c(OC)cc23)c1", "assay": "cell-free assay, competition with immobilised ligand", "setting": "1 µM", "remaining binding [%]": 93}
{"SMILES": "F[C@@H]1CCN(c2nccc(-c3cnn4ncccc34)n2)C1", "assay": "binding", "setting": "1 µM", "remaining binding [%]": 93}
{"SMILES": "O=C1CCc2cc(Nc3cc(OC4CCOCC4)c([N+](=O)[O-])cc3Cl)ccc2N1", "assay": "cell-free assay, competition with immobilised ligand", "setting": "1 µM", "remaining binding [%]": 85}
{"SMILES": "O=C(Nc1c[nH]nc1C(=O)NC1CCNCC1)c1cc(F)cc(F)c1", "assay": "binding, competition with immobilised ligand", "setting": "1 µM", "remaining binding [%]": 91}
{"SMILES": "N[C@H]1CCN(c2nccc(-c3cnn4ncccc34)n2)C1", "assay": "binding", "setting": "1 µM", "remaining binding [%]": 91}
{"SMILES": "Nc1cnc(N2CCc3cc(S(=O)(=O)Nc4c(F)cc(Cl)cc4F)cc(N4CCCC4=O)c32)nc1", "assay": "cell-free assay, competition with immobilised ligand", "setting": "1 µM", "remaining binding [%]": 84}
